Laboratory results from PMC33344 (BMC Chemical Biology, 2001).

Legend:
[1] = target: bullfrog sympathetic ganglia SPR (bfSPR) (Aquarana catesbeiana, UniProt Q98982); assay: Whole cell recording of M-type K+ current; assay type: cell-based; details: for inhibition of IM: single bullfrog sympathetic neurons
[2] = Fluorophore spectral analysis; assay type: physicochemical; details: 10 nM in PBS, pH 7.4
Outline: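 Fluorophore-labelled substance P conjugates were analysed in a spectrofluorometer at 10 nM in PBS, pH 7.4, as solvent. Excitation and emission spectra were recorded for each conjugate, and peak wavelengths were read from the curves.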

Chain of bullfrog sympathetic ganglia SPR (bfSPR) (Q98982 whole entry): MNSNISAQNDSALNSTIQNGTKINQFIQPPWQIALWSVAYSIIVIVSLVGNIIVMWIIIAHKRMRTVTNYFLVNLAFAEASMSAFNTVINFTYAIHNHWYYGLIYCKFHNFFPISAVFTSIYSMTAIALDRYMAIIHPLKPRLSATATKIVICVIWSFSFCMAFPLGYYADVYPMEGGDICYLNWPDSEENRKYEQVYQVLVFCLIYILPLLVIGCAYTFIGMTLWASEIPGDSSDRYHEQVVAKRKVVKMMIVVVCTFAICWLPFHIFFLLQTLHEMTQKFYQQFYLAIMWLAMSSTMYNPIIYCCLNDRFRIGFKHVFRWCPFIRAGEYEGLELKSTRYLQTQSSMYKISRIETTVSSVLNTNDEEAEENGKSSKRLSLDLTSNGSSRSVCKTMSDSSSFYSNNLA

Row | inhibition of IM ([1]; 100 nM, 0.1 µM) | inhibition of IM ([1]; 1 μM) | Molecule | inhibition at 0.1 µM ([1]; read-out: inhibition of IM) [%] | peak excitation [2] [nm] | peak of the emission curve [2] [nm]
1 |  |  | CSCC[C@H](NC(=O)[C@H](CC(C)C)NC(=O)CNC(=O)[C@H](Cc1ccccc1)NC(=O)[C@H](Cc1ccccc1)NC(=O)[C@H](CCC(N)=O)NC(=O)[C@H](CCC(N)=O)NC(=O)[C@@H]1CCCN1C(=O)[C@H](CCCCN)NC(=O)[C@@H]1CCCN1C(=O)[C@@H](N)CCCN=C(N)N)C(N)=O [SP, reference compound] | ~70 |  | 
2 |  |  | fluorescein-SP: Substance P with fluorescein covalently linked at Lys3; Molecular Probes product S-13424 |  | 495 | 520
3 | did not inhibit IM | did not inhibit IM | Alexa 488-SP: Substance P with Alexa 488 covalently linked at Lys3; Molecular Probes product S-13426 |  | 490 | 515
